Experiments:
[1] = human serum; cited from earlier work
[2] = system: blood–brain barrier; conditions: cited from earlier work; for Direction and saturability of BBB transport: mouse brain, brain-to-blood and blood-to-brain
[3] = system: blood–brain barrier of WT and Ghsr null mice; assay: Multiple-time regression analysis of blood-to-brain influx; format: in vivo, mouse; conditions: for Vi, initial volume of distribution in brain (vascular binding): WT mice, whole brain, y-intercept of B/S ratio vs exposure time, mean ± SEM
How it was run: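 Male and female mice (3–6 months) were anaesthetised with 0.15 mL 40% urethane i.p. They received 1 × 10^6 cpm (~20 ng) 125I-labelled peptide plus 5 × 10^5 cpm 99mTc-albumin via jugular vein, in 0.2 mL 1% BSA/lactated Ringer's. Carotid blood was taken at 1–10 min, and serum and brain were gamma-counted. Brain/serum ratios (μL/g) were plotted against exposure time (Patlak): the slope gave Ki and the intercept gave Vi.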

[4] = system: brain endothelial cell (capillary vs parenchyma); assay: Capillary depletion: complete transfer across the brain endothelial cell; format: in vivo, mouse; conditions: 10 min after IV injection, n = 3
How it was run: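 Urethane-anaesthetised male and female mice (3–6 months) received a 0.2 mL IV injection of 1 × 10^6 cpm 125I-labelled test peptide plus 5 × 10^5 cpm 99mTc-albumin in 1% BSA/lactated Ringer's. Brain was homogenised and spun at 5400 g for 15 min at 4 °C. The capillary pellet was separated from the parenchymal supernatant, and the parenchyma was vascular-corrected using 99mTc-albumin. Ratios were (cpm/g tissue)/(cpm/μL serum).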

Substance | Half-life [1] [min] | Degradation of AG into DAG ([2]; same time frame (10 min)) | Vi, initial volume of distribution in brain (vascular binding) [3] [µL/g] | Direction and saturability of BBB transport [2] | Transport rate relative to the other three ghrelin forms ([3]; BBB transport rate in mice, hDAG vs mDAG, hAG, mAG) | Capillary/serum ratio [4] [µL/g]
acyl ghrelin [AG] | ~10 | not degraded into DAG |  |  |  | 
human AG [hAG] |  |  | 1.192 ± 0.57 | bidirectional and saturable manner |  | 
human DAG [hDAG] |  |  | 1.775 ± 0.81 |  | approximately three times faster | 1.0 ± 0.30
mouse AG [mAG] |  |  | 2.847 ± 0.57 | bidirectional and saturable manner |  | 
mouse DAG [mDAG] |  |  | 2.265 ± 0.75 | unidirectionally and in an unsaturable manner |  | 

From PMC6308033 (Molecular Metabolism, 2018)
